Where “and” joins values, the source holds several entries; their conditions need not be identical. Equal values may be shown once. Read-outs that look alike come from different tables or passages of the source.
How the values were obtained:
[1] = tested on: H4IIE cells; assay: GSH levels in H4IIE rat hepatoma cells; assay type: cell-based; conditions: 24 h
Method in brief: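 H4IIE rat hepatoma cells grown in MEM with 10% heat-inactivated FBS, non-essential amino acids and 1 mM pyruvate at 37 °C, 5% CO2. 3 × 10^6 cells exposed 24 h to 10–160 µM test compound (DMSO 0.5% final as control), then lysed in pH 7.0 phosphate/EDTA. Total GSH measured by enzymatic recycling on 1 µg protein (Bradford), expressed as fold over control. Two-sided tests, p < 0.05.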

[2] = tested on: QR-1 activity in mouse Hepa 1c1c7 cells; conditions: cited from earlier work
[3] = tested on: carcinogen-treated mouse mammary organ culture; conditions: at 10 µg/mL; cited from earlier work
[4] = tested on: DMBA-induced mammary tumors; conditions: preliminary study, 5.0 g/kg diet, cited from earlier work
[5] = tested on: GSH; assay: GSH level in rat tissues after dietary ILG; assay type: in vivo; conditions: 10.0 g/kg diet; liver, colon, mammary gland
[6] = tested on: quinone reductase-1 (QR-1); assay: QR-1 activity in rat tissues after dietary ILG; assay type: in vivo
[7] = Quantification of ILG in rat plasma and tissues by LC-MS-MS; assay type: in vivo
[8] = tested on: glutathione S-transferase (GST); assay: GST activity in rat tissues after dietary ILG; assay type: in vivo; conditions: 10.0 g/kg diet; liver, colon, mammary gland
[9] = tested on: DMBA-induced mammary tumors; assay: DMBA-induced mammary carcinogenesis in rats; assay type: in vivo
[10] = Metabolism of ILG in the rat; assay type: in vivo; conditions: rat plasma after administration of ILG

In the case of O=c1cc(-c2ccc(Br)cc2)oc2ccccc12 [4'-Bromoflavone, reference compound], the GSH levels ([1]; H4IIE cells, 10 µM, positive control) is reported as “significant increase in GSH levels”.

In the case of O=C(/C=C/c1ccc(O)cc1)c1ccc(O)cc1O [ILG, 2′,4′,4-trihydroxychalcone], the “CD, induction of QR-1 activity” value [2] is listed as 2 µM, the “inhibition in carcinogen-treated mouse mammary organ culture assay” value [3] is listed as 76% and the “incidence of mammary tumors” value ([4]; after 120 days) is listed as “little effect on the incidence of mammary tumors”. For the same molecule, the tumor latency ([4]; one week prior and one week after DMBA) was “increased tumor latency”, the adverse effects [4] was “no adverse effects were detected” and the GSH levels [5] was “significantly elevated only in the liver”. The “dose giving significant increase of total GSH” value ([1]; rat hepatoma cells) was ≥ 80 µM, the QR-1 activity ([6]; colon, end of in vivo study) was “significantly elevated” and the QR-1 activity ([6]; liver or mammary gland tissues) was “no significant induction”. The “Concentration of ILG in liver tissue” value ([7]; 7.50 g/kg diet + DMBA) was 2.56 ± 0.96 µg/g tissue, the “Concentration of ILG in mammary tissue” value ([7]; 7.50 g/kg diet + DMBA) was 0.044 ± 0.014 µg/g tissue and the “Concentration of ILG in plasma” value ([7]; 7.50 g/kg diet + DMBA) was 57.81 ± 19.65 ng/mL and 57.8 ± 19.6 ng/mL. For the same molecule, the “Concentration of ILG in liver tissue” value ([7]; 10.0 g/kg diet) was 3.25 ± 1.38 µg/g tissue, the “Concentration of ILG in mammary tissue” value ([7]; 10.0 g/kg diet) was 0.094 ± 0.043 µg/g tissue and the “Concentration of ILG in plasma” value ([7]; 10.0 g/kg diet) was 142.2 ± 35.9 ng/mL. For the same molecule, the “Concentration of ILG in liver tissue” value ([7]; 10.0 g/kg diet + DMBA) was 4.71 ± 1.64 µg/g tissue, the “Concentration of ILG in mammary tissue” value ([7]; 10.0 g/kg diet + DMBA) was 0.084 ± 0.040 µg/g tissue and the “Concentration of ILG in plasma” value ([7]; 10.0 g/kg diet + DMBA) was 134.6 ± 47.2 ng/mL. For the same molecule, the GST activity [8] was “significantly elevated only in the liver”, the tumor latency ([9]; 7.5 and 10 g/kg diet during the entire study) was “increased tumor latency” and the “overall tumor incidence and multiplicity” value ([9]; 7.5 and 10 g/kg diet, after 84 days) was “increased the overall tumor incidence and multiplicity”. For the same molecule, the body weight ([9]; between the different groups, 7.5 and 10 g/kg diet) was “no significant differences in body weight”.

With O=C(/C=C/c1ccc(O)cc1)c1ccc(O[C@@H]2O[C@H](C(=O)O)[C@@H](O)[C@H](O)[C@H]2O)cc1O [MG5, 4′-glucuronosylisoliquiritigenin] the “relative abundance among the five glucuronides” value [10] was “most abundant”.

Reference: publication PMC2818593 (Cancer prevention research (Philadelphia, Pa.), 2010)
